According to ChEMBL document CHEMBL1139275, “Design, synthesis, and biological evaluation of biotin-labeled (-)-ternatin, a potent fat-accumulation inhibitor against 3T3-L1 adipocytes” (Bioorg Med Chem Lett, 2009):

Columns and labels:
3T3-L1 [1] = test: Inhibition of fat accumulation in mouse 3T3L1 cells after 7 days; assay type: functional, cell-based; details: 3T3-L1, 168 h
Procedure, shortened: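 3T3-L1 cells were exposed to each sample during differentiation, while untreated controls became fully mature adipocytes. Fat accumulation was expressed relative to the controls, and IC50 was taken as the concentration giving 50% inhibition. Values are means of quadruplicate determinations.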

[2] = Cytotoxicity against mouse 3T3L1 cells at 5.2 uM; assay type: cell-based; details: 3T3-L1 cells, read-out: INH
3T3-L1 [3] = test: Cytotoxicity against mouse 3T3L1 cells; assay type: cell-based

## CC[C@H](C)[C@H]1NC(=O)[C@@H](CO)NC(=O)[C@@H](C)N(C)C(=O)[C@H](C)N(C)C(=O)[C@H](CC(C)C)NC(=O)[C@H](CC(C)C)N(C)C(=O)[C@H](C)N(C)C1=O
3T3-L1 [1]
  IC50: 12 µM

## C#CC[C@@H]1C(=O)N[C@H]([C@H](O)C(C)C)C(=O)N[C@H]([C@@H](C)CC)C(=O)N(C)[C@@H](C)C(=O)N(C)[C@@H](CC(C)C)C(=O)N[C@@H](CC(C)C)C(=O)N(C)[C@@H](C)C(=O)N1C
[2]
  cytotoxicity at 5.2 µM: 54%
3T3-L1 [1]
  IC50: 0.019 µM
3T3-L1 [3]
  IC50: > 5.2 µM

## CC[C@H](C)[C@H]1NC(=O)[C@@H]([C@@H](C)O)NC(=O)[C@@H](C)N(C)C(=O)[C@H](C)N(C)C(=O)[C@H](CC(C)C)NC(=O)[C@H](CC(C)C)N(C)C(=O)[C@H](C)N(C)C1=O
3T3-L1 [1]
  IC50: 3.1 µM

## CC[C@H](C)[C@H]1NC(=O)[C@@H]([C@H](O)C(C)C)NC(=O)[C@@H](Cc2cn(CCOCCOCCNC(=O)CCCC[C@@H]3SC[C@@H]4NC(=O)N[C@@H]43)nn2)N(C)C(=O)[C@H](C)N(C)C(=O)[C@H](CC(C)C)NC(=O)[C@H](CC(C)C)N(C)C(=O)[C@H](C)N(C)C1=O
3T3-L1 [1]
  IC50: 46 µM
3T3-L1 [3]
  IC50: > 86 µM
